Source: ChEMBL document CHEMBL1143918, “Novel coumarin glycoside and phenethyl vanillate from Notopterygium forbesii and their binding affinities for opioid and dopamine receptors” (Bioorg Med Chem, 2008)

How the values were obtained:
Type in all cases: cell-based
Mu-type opioid receptor = Mu-type opioid receptor (Rattus norvegicus, UniProt P33535); assay: Displacement of [3H]diprenorphine from rat mu opioid receptor expressed in CHO cells
How it was run: (§1)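 Competitive inhibition of [3H]diprenorphine binding to human KOR, rat MOR or mouse DOR stably expressed in CHO cells. Compounds screened at 10 μM; those displacing >50% were tested over a concentration range and Ki calculated from competitive inhibition curves.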

[1] = biological target: Delta-type opioid receptor (Mus musculus, UniProt P32300); assay: Displacement of [3H]diprenorphine from mouse delta opioid receptor expressed in CHO cells; how it was run: as §1
[2] = biological target: Kappa-type opioid receptor (Homo sapiens, UniProt P41145); assay: Displacement of [3H]diprenorphine from human kappa opioid receptor expressed in CHO cells; how it was run: as §1
D(1A) dopamine receptor = D(1A) dopamine receptor (Rattus norvegicus, UniProt P18901); assay: Displacement of [3H]SCH-23390 from rat HA-tagged D1 dopamine receptor expressed in CHO cells
How it was run: (§2)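 Membranes from CHO cells stably expressing HA-tagged rat D1 receptor; cells grown in DMEM/F12 with 10% fetal calf serum and hygromycin B at 37°C, 5% CO2. Binding: 0.2 nM [3H]SCH23390 in 50 mM Tris-HCl, 1 mM EGTA, pH 7.4, room temperature, 1 h, duplicate. Fluphenazine (10 μM) defined nonspecific binding. Screened at 10 μM; compounds displacing >50% taken to Ki from competition curves.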

[3] = biological target: D(1A) dopamine receptor (Rattus norvegicus) (UniProt P18901); assay: Displacement of [3H]SCH-23390 from rat HA-tagged D1 dopamine receptor expressed in CHO cells at 10 uM; how it was run: as §2
Chain of D(1A) dopamine receptor (Rattus norvegicus) (P18901 whole entry): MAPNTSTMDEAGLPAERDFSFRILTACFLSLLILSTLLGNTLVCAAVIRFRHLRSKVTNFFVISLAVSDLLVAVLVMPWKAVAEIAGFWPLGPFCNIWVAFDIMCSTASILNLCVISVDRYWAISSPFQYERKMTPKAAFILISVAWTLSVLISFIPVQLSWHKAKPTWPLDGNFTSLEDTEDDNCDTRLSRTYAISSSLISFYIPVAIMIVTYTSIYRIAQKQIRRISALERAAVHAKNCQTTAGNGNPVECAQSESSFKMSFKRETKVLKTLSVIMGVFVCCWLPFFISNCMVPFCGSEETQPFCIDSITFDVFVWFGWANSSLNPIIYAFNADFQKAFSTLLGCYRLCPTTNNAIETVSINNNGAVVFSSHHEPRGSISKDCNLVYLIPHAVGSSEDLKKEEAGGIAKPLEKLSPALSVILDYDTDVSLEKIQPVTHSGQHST

Chain of Delta-type opioid receptor (P32300 whole entry): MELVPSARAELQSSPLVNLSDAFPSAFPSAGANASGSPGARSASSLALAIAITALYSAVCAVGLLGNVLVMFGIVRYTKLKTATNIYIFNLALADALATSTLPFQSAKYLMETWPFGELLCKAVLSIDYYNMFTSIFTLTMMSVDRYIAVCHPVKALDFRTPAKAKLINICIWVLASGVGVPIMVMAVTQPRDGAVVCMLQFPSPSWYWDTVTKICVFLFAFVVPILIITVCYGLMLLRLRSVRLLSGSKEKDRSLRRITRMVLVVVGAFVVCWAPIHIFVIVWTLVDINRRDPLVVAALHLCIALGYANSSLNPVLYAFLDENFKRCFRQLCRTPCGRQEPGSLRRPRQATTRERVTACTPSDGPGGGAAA
Chain of D(1A) dopamine receptor (P18901 whole entry): as the sequence (P18901 whole entry) above
Chain of Kappa-type opioid receptor (P41145 whole entry): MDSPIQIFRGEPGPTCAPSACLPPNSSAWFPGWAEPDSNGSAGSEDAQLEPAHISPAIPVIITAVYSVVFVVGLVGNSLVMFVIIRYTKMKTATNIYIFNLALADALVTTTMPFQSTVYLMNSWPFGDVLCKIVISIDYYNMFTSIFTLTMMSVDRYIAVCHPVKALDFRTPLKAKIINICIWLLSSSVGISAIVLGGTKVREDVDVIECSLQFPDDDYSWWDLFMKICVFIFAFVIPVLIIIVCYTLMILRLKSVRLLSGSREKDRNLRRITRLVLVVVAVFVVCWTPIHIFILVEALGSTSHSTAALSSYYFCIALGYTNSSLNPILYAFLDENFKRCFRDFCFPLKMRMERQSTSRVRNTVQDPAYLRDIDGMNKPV
Chain of Mu-type opioid receptor (P33535 whole entry): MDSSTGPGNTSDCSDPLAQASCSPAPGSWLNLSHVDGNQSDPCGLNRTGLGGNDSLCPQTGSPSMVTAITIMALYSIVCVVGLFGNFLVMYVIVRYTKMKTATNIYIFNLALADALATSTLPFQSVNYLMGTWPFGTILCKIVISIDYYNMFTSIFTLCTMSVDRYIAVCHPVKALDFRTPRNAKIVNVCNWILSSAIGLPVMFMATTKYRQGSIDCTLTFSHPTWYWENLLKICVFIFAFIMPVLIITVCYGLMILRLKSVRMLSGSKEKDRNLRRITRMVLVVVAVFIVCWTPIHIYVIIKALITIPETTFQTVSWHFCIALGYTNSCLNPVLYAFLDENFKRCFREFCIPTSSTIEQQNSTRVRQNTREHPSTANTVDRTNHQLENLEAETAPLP

Row | Structure (SMILES) | Ki (Mu-type opioid receptor) | Ki [1] | Ki [2] | Ki (D(1A) dopamine receptor) | Activity [3]
1 | CC(C)=CC(O)C/C(C)=C/COc1ccc2ccc(=O)oc2c1 (centres undefined) [ANISOCOUMARIN H] | > 10 µM | > 10 µM | 2.6 µM | > 10 µM | –
2 | C=C[C@@H](O)C#CC#C[C@@H](O)/C=C\CCCCCCC [FALCARINDIOL] | 1.13 µM | 1.1 µM | 2.51 µM | 0.192 µM | > 50%
3 | CC(C)=CC(O)C/C(C)=C/COc1c2ccoc2cc2oc(=O)ccc12 (centres undefined) [NOTOPTEROL] | > 10 µM | > 10 µM | > 10 µM | 1.42 µM | > 50%
